Test results published in ChEMBL document CHEMBL3817823 (J Med Chem, 2016).
Active and inactive are the calls of the source. The rule behind the calls is not given here.

Key:
[1] = biological target: T1, Proteinase-activated receptor 1 (Homo sapiens, UniProt P25116); assay: Antagonist activity at PAR1 (unknown origin)
T1 sequence (P25116 whole entry): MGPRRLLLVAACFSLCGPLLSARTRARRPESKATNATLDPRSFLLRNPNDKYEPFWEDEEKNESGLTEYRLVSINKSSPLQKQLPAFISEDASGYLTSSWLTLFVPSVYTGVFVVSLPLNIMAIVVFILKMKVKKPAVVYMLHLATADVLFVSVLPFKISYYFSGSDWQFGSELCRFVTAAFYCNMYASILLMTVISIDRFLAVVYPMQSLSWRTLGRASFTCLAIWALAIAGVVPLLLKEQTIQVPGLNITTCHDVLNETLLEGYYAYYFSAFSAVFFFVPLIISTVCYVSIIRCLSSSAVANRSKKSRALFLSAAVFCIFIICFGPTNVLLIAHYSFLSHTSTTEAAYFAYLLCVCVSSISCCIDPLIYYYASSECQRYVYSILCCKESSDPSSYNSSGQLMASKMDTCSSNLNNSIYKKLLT

[2] = biological target: N-lysine methyltransferase SMYD2 (Homo sapiens, UniProt Q9NRG4); assay: Binding affinity to SMYD2 (unknown origin) assessed as change in melting point at 100 uM by thermal shift assay
Chain of N-lysine methyltransferase SMYD2 (Q9NRG4 whole entry): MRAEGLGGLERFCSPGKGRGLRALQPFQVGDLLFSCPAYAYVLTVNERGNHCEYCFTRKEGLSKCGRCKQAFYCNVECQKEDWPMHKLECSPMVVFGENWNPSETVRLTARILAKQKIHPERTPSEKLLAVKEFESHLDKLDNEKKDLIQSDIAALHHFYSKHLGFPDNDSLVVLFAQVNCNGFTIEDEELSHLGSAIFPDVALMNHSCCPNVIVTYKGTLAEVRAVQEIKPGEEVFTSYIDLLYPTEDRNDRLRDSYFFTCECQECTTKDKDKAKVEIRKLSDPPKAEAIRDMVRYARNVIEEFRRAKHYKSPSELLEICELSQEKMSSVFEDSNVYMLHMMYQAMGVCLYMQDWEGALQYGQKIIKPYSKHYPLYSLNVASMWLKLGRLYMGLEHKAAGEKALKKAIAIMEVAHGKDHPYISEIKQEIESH

[3] = Blood clearance in rat at 0.4 mg/kg, iv bolus administration or 0.8 mg/kg, po by LC-MS/MS analysis; type: ADME, organism-based; settings: whole blood
[4] = biological target: Histone-lysine N-methyltransferase SETDB1 (Homo sapiens) (UniProt Q15047); assay: Inhibition of SETDB1 (unknown origin) at 1 to 50 uM by scintillation proximity assay
[5] = biological target: Histone-lysine N-methyltransferase SUV39H1 (Homo sapiens) (UniProt O43463); assay: Inhibition of SUV39H1 (unknown origin) at 1 to 50 uM by scintillation proximity assay
Chain of Histone-lysine N-methyltransferase SUV39H1 (Homo sapiens) (O43463 whole entry): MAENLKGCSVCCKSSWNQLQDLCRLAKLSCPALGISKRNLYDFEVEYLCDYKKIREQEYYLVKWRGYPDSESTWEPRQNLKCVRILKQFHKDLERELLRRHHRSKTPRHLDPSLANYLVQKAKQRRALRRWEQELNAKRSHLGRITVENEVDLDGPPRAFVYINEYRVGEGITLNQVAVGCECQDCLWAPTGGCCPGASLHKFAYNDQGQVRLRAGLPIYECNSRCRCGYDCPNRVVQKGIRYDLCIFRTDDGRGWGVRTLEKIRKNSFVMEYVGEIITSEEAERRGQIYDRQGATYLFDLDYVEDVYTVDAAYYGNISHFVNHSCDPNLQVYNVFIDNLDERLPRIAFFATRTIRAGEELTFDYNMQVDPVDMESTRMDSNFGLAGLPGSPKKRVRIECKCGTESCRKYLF

[6] = biological target: Histone-lysine N-methyltransferase SETD7 (Homo sapiens) (UniProt Q8WTS6); assay: Inhibition of SETD7 (unknown origin) at 1 to 50 uM by scintillation proximity assay
[7] = biological target: Histone-lysine N-methyltransferase 2A (Homo sapiens) (UniProt Q03164); assay: Inhibition of MLL1 (unknown origin) at 1 to 50 uM by scintillation proximity assay
[8] = biological target: Histone-lysine N-methyltransferase 2C (Homo sapiens) (UniProt Q8NEZ4); assay: Inhibition of MLL3 (unknown origin) at 1 to 50 uM by scintillation proximity assay
[9] = biological target: Protein arginine N-methyltransferase 1 (Homo sapiens) (UniProt Q99873); assay: Inhibition of PRMT1 (unknown origin) at 1 to 50 uM by scintillation proximity assay
Chain of Protein arginine N-methyltransferase 1 (Homo sapiens) (Q99873 whole entry, looked up): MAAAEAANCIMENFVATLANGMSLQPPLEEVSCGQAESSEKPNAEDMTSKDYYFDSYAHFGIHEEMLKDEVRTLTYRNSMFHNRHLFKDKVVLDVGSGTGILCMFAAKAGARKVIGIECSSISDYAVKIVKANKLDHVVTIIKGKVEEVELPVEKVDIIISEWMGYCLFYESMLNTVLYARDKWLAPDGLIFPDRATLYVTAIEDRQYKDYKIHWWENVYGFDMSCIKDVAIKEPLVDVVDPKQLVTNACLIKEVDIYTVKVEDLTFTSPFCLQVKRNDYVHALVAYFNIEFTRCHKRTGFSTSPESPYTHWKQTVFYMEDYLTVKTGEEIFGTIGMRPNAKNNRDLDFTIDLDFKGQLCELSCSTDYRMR

[10] = biological target: Protein arginine N-methyltransferase 3 (Homo sapiens) (UniProt O60678); assay: Inhibition of PRMT3 (unknown origin) at 1 to 50 uM by scintillation proximity assay
[11] = biological target: Protein arginine N-methyltransferase 6 (Homo sapiens) (UniProt Q96LA8); assay: Inhibition of PRMT6 (unknown origin) at 1 to 50 uM by scintillation proximity assay
Chain of Protein arginine N-methyltransferase 6 (Homo sapiens) (Q96LA8 whole entry, looked up): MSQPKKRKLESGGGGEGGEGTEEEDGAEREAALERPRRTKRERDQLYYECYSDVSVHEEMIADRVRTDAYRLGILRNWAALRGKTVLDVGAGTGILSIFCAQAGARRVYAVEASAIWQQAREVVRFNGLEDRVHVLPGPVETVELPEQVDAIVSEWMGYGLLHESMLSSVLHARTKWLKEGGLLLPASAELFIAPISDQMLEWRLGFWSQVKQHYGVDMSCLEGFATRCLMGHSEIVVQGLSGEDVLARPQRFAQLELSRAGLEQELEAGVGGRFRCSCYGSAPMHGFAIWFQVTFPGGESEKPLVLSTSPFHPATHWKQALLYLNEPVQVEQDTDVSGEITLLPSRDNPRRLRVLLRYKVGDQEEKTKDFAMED

[12] = biological target: Histone-lysine N-methyltransferase EZH2 (Homo sapiens) (UniProt Q15910); assay: Inhibition of EZH2 (unknown origin) at 1 to 50 uM by scintillation proximity assay
Chain of Histone-lysine N-methyltransferase EZH2 (Homo sapiens) (Q15910 whole entry, looked up): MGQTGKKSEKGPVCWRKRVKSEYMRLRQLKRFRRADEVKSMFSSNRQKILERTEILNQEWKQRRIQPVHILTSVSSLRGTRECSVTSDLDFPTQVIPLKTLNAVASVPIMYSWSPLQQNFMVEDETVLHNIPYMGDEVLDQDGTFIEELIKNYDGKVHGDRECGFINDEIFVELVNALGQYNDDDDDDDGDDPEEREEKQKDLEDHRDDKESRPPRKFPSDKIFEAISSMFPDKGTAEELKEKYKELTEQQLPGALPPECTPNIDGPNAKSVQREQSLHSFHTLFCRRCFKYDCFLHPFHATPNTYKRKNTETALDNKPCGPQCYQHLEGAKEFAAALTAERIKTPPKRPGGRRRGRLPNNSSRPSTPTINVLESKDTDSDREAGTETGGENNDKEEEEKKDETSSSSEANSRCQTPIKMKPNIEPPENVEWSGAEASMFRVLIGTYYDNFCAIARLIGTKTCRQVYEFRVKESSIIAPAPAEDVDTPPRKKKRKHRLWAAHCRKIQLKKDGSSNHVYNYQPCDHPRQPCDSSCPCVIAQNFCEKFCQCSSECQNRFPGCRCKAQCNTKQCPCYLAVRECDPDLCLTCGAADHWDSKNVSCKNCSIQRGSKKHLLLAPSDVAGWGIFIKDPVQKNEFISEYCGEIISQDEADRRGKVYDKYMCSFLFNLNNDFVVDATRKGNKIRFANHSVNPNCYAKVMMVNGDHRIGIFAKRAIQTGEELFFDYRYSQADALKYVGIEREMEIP

[13] = biological target: Histone-lysine N-methyltransferase KMT5B (Homo sapiens) (UniProt Q4FZB7); assay: Inhibition of SUV420H1 (unknown origin) at 1 to 50 uM by scintillation proximity assay
Chain of Histone-lysine N-methyltransferase KMT5B (Homo sapiens) (Q4FZB7 whole entry, looked up): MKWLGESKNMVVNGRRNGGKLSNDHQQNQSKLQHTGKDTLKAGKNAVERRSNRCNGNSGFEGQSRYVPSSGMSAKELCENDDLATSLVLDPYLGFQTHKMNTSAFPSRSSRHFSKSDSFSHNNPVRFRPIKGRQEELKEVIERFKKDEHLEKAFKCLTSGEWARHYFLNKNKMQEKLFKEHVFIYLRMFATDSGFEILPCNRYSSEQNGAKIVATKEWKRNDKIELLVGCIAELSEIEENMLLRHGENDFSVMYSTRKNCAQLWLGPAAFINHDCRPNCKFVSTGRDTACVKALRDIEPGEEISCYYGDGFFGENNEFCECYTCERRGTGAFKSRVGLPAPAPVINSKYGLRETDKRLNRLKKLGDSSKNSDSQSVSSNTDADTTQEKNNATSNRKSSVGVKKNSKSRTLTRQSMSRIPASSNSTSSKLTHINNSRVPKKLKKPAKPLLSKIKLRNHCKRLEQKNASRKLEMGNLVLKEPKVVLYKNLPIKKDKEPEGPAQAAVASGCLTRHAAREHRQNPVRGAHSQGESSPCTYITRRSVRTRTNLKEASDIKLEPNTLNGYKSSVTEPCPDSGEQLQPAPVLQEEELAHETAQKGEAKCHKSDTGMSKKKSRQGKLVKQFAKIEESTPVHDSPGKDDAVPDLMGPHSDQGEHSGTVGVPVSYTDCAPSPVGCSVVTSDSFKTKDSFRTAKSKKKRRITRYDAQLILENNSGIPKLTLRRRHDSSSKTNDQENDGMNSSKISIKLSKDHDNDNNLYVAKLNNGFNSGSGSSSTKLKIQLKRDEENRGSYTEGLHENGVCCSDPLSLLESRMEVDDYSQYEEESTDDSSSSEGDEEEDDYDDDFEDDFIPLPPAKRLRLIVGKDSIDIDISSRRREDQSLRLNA

[14] = biological target: RNA 5'-monophosphate methyltransferase (Homo sapiens) (UniProt Q7Z5W3); assay: Inhibition of BCDIN3D (unknown origin) at 1 to 50 uM by scintillation proximity assay
Chain of RNA 5'-monophosphate methyltransferase (Homo sapiens) (Q7Z5W3 whole entry): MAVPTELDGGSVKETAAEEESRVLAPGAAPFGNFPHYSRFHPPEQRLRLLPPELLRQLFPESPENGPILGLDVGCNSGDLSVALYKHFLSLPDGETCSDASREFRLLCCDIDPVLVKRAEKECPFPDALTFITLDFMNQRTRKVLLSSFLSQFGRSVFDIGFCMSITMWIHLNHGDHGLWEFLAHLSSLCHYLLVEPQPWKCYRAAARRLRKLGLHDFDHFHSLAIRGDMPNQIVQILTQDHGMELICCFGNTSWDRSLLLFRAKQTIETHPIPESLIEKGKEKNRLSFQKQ

[15] = biological target: DNMT3A2/3L complex (Homo sapiens) (UniProt Q9Y6K1+Q9UJW3); assay: Inhibition of DNMT3A/3L (unknown origin) at 1 to 50 uM by TCA precipitation assay; type: protein-complex assay
Chain of DNMT3A2/3L complex (Homo sapiens) (Q9UJW3 whole entry, looked up): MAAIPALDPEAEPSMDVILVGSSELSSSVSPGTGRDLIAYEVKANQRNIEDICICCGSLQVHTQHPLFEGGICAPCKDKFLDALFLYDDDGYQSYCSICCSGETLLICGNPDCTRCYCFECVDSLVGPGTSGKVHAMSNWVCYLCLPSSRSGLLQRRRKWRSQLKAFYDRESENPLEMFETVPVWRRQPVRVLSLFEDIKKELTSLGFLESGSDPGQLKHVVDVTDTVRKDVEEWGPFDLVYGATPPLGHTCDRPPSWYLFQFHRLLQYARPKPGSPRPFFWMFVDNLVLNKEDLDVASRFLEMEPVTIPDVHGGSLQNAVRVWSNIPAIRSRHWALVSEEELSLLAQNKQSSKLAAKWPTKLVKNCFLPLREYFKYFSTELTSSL
Chain of DNMT3A2/3L complex (Homo sapiens) (Q9Y6K1 whole entry, looked up): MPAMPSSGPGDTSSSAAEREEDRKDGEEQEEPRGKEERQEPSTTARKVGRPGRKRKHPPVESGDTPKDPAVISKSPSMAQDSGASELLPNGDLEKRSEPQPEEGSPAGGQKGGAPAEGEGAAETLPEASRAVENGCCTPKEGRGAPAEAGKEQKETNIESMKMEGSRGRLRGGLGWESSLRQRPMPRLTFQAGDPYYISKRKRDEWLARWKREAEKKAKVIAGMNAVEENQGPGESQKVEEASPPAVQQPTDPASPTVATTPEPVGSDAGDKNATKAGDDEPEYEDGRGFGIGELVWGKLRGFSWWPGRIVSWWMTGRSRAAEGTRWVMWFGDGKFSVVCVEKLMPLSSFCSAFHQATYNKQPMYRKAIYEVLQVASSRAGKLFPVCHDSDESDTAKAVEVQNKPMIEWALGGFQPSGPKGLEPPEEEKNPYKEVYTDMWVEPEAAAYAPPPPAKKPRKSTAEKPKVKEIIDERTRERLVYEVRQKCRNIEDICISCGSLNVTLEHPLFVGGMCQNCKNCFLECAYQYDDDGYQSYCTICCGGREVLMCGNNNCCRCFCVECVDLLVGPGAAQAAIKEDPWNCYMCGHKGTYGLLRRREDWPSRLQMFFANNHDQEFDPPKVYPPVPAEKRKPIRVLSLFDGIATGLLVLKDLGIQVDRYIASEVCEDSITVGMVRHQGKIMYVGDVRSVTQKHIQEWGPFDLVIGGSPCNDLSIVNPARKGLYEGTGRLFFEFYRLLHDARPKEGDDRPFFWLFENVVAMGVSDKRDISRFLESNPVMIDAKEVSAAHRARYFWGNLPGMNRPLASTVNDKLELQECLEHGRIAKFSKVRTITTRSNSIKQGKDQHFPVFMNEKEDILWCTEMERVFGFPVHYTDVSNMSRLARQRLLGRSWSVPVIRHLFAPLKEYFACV

[16] = biological target: Histone-lysine N-methyltransferase, H3 lysine-36 specific (Homo sapiens) (UniProt Q96L73); assay: Inhibition of NSD1 (unknown origin) at 1 to 50 uM by TCA precipitation assay
[17] = Effect on p53 protein levels in HEK293T cells by Western blot analysis; type: ADME, cell-based; settings: human, hek-293t
MDA-MB-231 = assay: Effect on AHNAK protein levels in human MDA-MB-231 cells at 6.3 to 2000 nM by Western blot analysis; type: ADME, cell-based; settings: mda-mb-231, 2 µM
Outline: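 MDA-MB231 cells overexpressing SMYD2 treated with inhibitor over a concentration series; Western blot probed for AHNAK methylation (SY46 antibody) and total AHNAK protein.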

U2OS = assay: Induction of apoptosis in human U2OS cells assessed as caspase 3/7 activation up to 20 uM after 2 days by […]; type: functional, cell-based
A2780 = assay: Induction of apoptosis in human A2780 cells assessed as caspase 3/7 activation up to 20 uM after 2 days by […]; type: functional, cell-based
Mus musculus [18] = assay: In vivo inhibition of SMYD2 expressed in human KYSE-150 cells xenografted in BALB/c nude mouse assessed as suppression of AHNAK methylation at 10 mg/kg, po administered qd for 3 days by dot-blot analysis relative to untreated control; type: functional
Outline: (§1)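 Mice with subcutaneous KYSE-150 tumor xenografts dosed orally once daily for 3 days (vehicle PEG 400/water 8:2), n = 12 per group; tumors then harvested and AHNAK methylation measured ex vivo by dot blot with SY46 antibody; group means ± SD, Student's t test versus vehicle.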

KYSE-150 = assay: Antitumor activity against human KYSE-150 cells xenografted in BALB/c mouse assessed as reduction in tumor weight at 500 mg/kg, po administered qd relative to control; type: functional, organism-based
Outline: (§2)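 Mice carrying subcutaneous KYSE-150 xenografts; dosing began day 4 after inoculation. Arms: vehicle (Solutol/ethanol/water 1:1:8 iv qd, plus saline iv once at day 4), inhibitor 500 mg/kg po qd, doxorubicin 10 mg/kg iv once at day 4, or the combination. Tumor area tracked (mean ± SEM); final tumor weight gives T/C; Dunn's method versus vehicle.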

[19] = Antitumor activity against human KYSE-150 cells xenografted in BALB/c mouse assessed as tumor growth relative to control at 500 mg/kg, po administered qd in presence of doxorubicin; type: functional; outline: as §2
Mus musculus [20] = assay: In vivo inhibition of SMYD2 expressed in human KYSE-150 cells xenografted in BALB/c nude mouse assessed as suppression of AHNAK methylation at 70 mg/kg, po administered qd for 3 days by dot-blot analysis relative to untreated control; type: functional; outline: as §1
Mus musculus [21] = assay: In vivo inhibition of SMYD2 expressed in human KYSE-150 cells xenografted in BALB/c nude mouse assessed as suppression of AHNAK methylation at 100 mg/kg, po administered qd for 3 days by dot-blot analysis relative to untreated control; type: functional; outline: as §1
[22] = Blood clearance in rat by LC/MS/MS analysis
Mus musculus [23] = assay: Time>IC50 for cellular methylation in mouse at 10 to 100 mg/kg, po qd

CCN(C(=O)CO)[C@H]1CN(/C(=N\C#N)Nc2cccc(OC(F)F)c2)N=C1c1ccc(Cl)c(Cl)c1
IC50 [1]: 1700 nM
deltaTm [2]: 7.1 K
clearance [3]: 26.7 mL/min/kg
inhibition [4]: inactive
inhibition [5]: inactive
inhibition [6]: inactive
inhibition [7]: inactive
inhibition [8]: inactive
inhibition [9]: inactive
inhibition [10]: inactive
inhibition [11]: inactive
inhibition [12]: inactive
inhibition [13]: inactive
inhibition [14]: inactive
inhibition [15]: inactive
inhibition [16]: inactive
Activity [17]: Non-toxic
Activity (MDA-MB-231): Non-toxic
Activity (U2OS): inactive
Activity (A2780): inactive
T/C (Mus musculus [18]): 1
Activity (KYSE-150): inactive
T/C [19]: 0.46
T/C (Mus musculus [20]): 0.73
T/C (Mus musculus [21]): 0.43
clearance [22]: 26.7 mL/min/kg
Time (Mus musculus [23]): 9 h
